Rows were chosen to be rich in hits. Some 4.1% of all compounds tested hit in one or more screens of this group.
MPTP block: permeability transition pore inhibition; isolated mouse mitochondria, Ca2+ swelling absorbance, 30 min; 360,000 compounds, 1.4% hits; inhibition, % at 10 µM;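 active means inhibition of 50% or more, scaled per plate between neutral and stimulator controls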;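 further: 0% = DMSO wells given calcium and 100% = 1 mM EGTA wells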
MC4R antag cAMP: antagonists of human melanocortin 4 receptor (MC4R); inhibition, % at 6.5 µM; P32245; MC4R-expressing cells, MTII-stimulated cAMP, LANCE TR-FRET; 360,000 compounds, 0.48% hits;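 active means inhibition above its plate's cutoff, the mean of tested wells on that plate plus 3 SD, cut at about 29% in these data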;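 further: 0% = Melanotan II alone and 100% = Melanotan II plus saturating MCL0020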
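Assay system: human MC4R-expressing U2OS cells; reagent: Melanotan II stimulation of cells; dosing: 6.5 µM single dose; timing: compound 30 min, challenge 1 h, detection 1 h; signal: TR-FRET cAMP assay; replicates: one well per compound, no replicates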
ATG4B inh: ATG4B (human) cysteine protease inhibition | ATG4B cleavage of LC3-PLA2, NBD-HPC fluorescence, 1 h | inhibition, % at 8.33 µM | 340,000 compounds, 0.51% hits | Q9Y4P1; in the data active means inhibition above about 40%
Target sequence (Q9Y4P1 whole entry, looked up): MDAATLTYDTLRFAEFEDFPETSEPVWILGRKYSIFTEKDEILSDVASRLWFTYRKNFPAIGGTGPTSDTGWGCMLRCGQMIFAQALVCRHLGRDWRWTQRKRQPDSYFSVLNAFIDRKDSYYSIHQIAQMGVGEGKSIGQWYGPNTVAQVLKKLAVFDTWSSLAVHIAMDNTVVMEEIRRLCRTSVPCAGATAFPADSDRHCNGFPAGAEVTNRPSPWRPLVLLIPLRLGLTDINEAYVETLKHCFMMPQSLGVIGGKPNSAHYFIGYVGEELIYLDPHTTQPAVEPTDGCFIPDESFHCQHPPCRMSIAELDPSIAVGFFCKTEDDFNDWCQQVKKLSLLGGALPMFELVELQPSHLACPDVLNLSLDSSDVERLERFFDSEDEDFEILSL
MC4R ag barr: human MC4R agonism via beta-arrestin; activation, % at 8.9 µM; U2OS MC4R beta-arrestin complementation, luminescence; percent of melanotan II response, DMSO zero; 360,000 compounds, 0.98% hits; P32245;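 active means activation above a per-plate cutoff, the mean activation of sample wells on that plate plus 3 SD, cut at about 8% in these data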
SMARCA2 activ: activators of SMARCA2 function; activation, % at 9.1 µM; MG213 cells, MMTV-luciferase reporter, dexamethasone, overnight; AID 652017; 370,000 compounds, 1% hits; in the data active means activation above about 7.8%;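 further: 0% = vehicle wells and 100% = reference activator wells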
SMARCA2 act conf: SMARCA2 activation, confirmation screen. 3,500 compounds, 30% hits. MG213 cells, MMTV-luciferase with dexamethasone, luminescence, overnight; MG213 cells expressing E1A, Rb sequestered; DMSO wells 0%, reference activator 100%. activation, % at 9.1 µM. shares compounds with SMARCA2 activ;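 active means activation above its plate's cutoff, the mean activation of tested wells plus 3 SD, cut at about 7.9% in these data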
GAL4-VP16 Luc: activates GAL4-VP16 luciferase, flagging SMARCA2 activator hits. shares compounds with SMARCA2 activ. HEK293 GAL4-VP16 pG5luc reporter, luciferase luminescence; scaled: DMSO wells 0%, SAHA wells 100%. activation, % at 9.1 µM. 3,500 compounds, 41% hits. AID 686939;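 active means activation above the solvent-only control well mean plus 3 SD, averaged across control plates, cut at about 5.2% in these data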
* = called active by the depositor; . = not tested or not shown.

SMILES | MPTP block | MC4R antag cAMP | ATG4B inh | MC4R ag barr | SMARCA2 activ | SMARCA2 act conf | GAL4-VP16 Luc
COCc1c(C(=O)N/N=C(/C)c2ccc(OCc3ccccc3)cc2)nnn1-c1nonc1N | 1 | 4 | 7 | -2 | 1 | . | .
O=C(NCCc1ccccc1)c1coc(=O)c(Br)c1 | 0 | -6 | -6 | 0 | 27* | -9 | 5
O=C(Nc1ccc2c(c1)OCO2)c1cc2nc(C3CC3)cc(C(F)(F)F)n2n1 | 1 | 1 | -1 | 3 | . | . | .
COC(=O)[C@]12C[C@H](CC(=O)NCCCCc3ccccc3)C(=O)N(Cc3cccc4ccccc34)C1=C[C@H](C1CCCC1)O[C@@H]2C | . | . | . | . | -1 | . | .
c1ccc(CNn2nnc3ccccc32)cc1 | 0 | . | . | . | 12* | 10.0* | 11*
Cc1ccc2nc(NC(=O)COC(=O)c3ccco3)sc2c1 | 0 | 9 | -1 | 1 | 9.8* | 8 | 2
O=C(CNC(=O)c1ccccc1C(=O)O)c1ccccc1 | 0 | 6 | 0 | 1 | 8.0* | 4 | 3
C/C(CC(=O)Nc1ccc2c(c1)OCCO2)=N\NC(=O)c1ccccc1F | -1 | 1 | 3 | 2 | 8.7* | 2 | 3
Cc1ccc(Cn2nnnc2CN2CCC(O)(c3ccc(F)cc3)CC2)cc1 | 0 | 2 | -7 | 0 | 11* | -3 | -2
C/C(=N/NC(=O)c1ccco1)c1cccc(NC(=O)c2ccc(C)s2)c1 | 2 | 5 | 3 | 0 | 6 | . | .
CCOC(=O)N1CCN(C(=O)C[C@@H]2C[C@@]3(C(=O)OC)CC(C)(C)CC=C3N(Cc3ccccc3)C2=O)CC1 | -2 | . | . | . | -5 | . | .
COc1ccc(C2=NN(S(C)(=O)=O)C(c3cccs3)C2)cc1 (stereo unspecified) | -2 | 1 | -3 | 3 | 10* | 8.1* | 6.5*
COc1ccc(C(=O)OCC(=O)Nc2ccc3c(c2)OCCO3)c(OC)c1 | -1 | 20 | -10 | 1 | 3 | . | .
CCn1cc(CN2CCCC(C(=O)Nc3ccc(-c4nc5ccccc5[nH]4)cc3)C2)c(C)n1 (stereo unspecified) | 0 | -2 | 5 | -3 | 2 | . | .
CCc1cc2c(nc1CC)CCCN2S(=O)(=O)c1ccccc1 | . | . | . | . | 1 | . | .
CC1(C)CC(=O)C=C(c2ccccc2F)C1=O | . | . | . | . | 1 | . | .
Clc1cccc(Cl)c1CSc1nnc2ccccn12 | 0 | 1 | 8 | 2 | -3 | . | .
COc1cccc(-c2csc(N3CCN(CC(=O)NNC(=O)c4ccco4)CC3)n2)c1 | -1 | 6 | 0 | -4 | 0 | . | .
Cc1cc(OCC(=O)OCC(=O)NC2CCCC2)ccc1Cl | -2 | 3 | -13 | 0 | 11* | 0 | 2
CC(C)(C)c1ccc2cccc(F)c2n1 | 0 | . | . | . | 9.4* | -1 | 1
Cc1cccc(N=Nc2cnc(N)s2)c1 | 1 | -3 | 7 | 0 | 8.1* | 4 | 4
O=C(CN1CCc2onc(-c3cccc(-n4cc(CO)nn4)c3)c2C1=O)N1CCOCC1 | . | . | . | . | -1 | . | .
CN1OC[C@@H]2CN(C(=S)NCCc3ccccc3)[C@H](c3ccc(-n4ccnc4)cc3)C[C@@H]21 | 0 | . | . | . | 8.4* | 1 | 1
CCOc1ccc2nc(NC(=O)COC)sc2c1 | -1 | 3 | -9 | 0 | 8.0* | 15* | 13*
COc1cc(/C=N/N(C)c2ccccc2)ccc1O | 1 | 2 | -11 | 0 | 9.3* | 4 | 9.9*
SMILES | MPTP block | MC4R antag cAMP | ATG4B inh | MC4R ag barr | SMARCA2 activ | SMARCA2 act conf | GAL4-VP16 Luc
COc1ccc(NC(=O)c2cccnc2)c(OC)c1 | 0 | 2 | -3 | -1 | -1 | . | .
O=C(N/N=C/c1ccc(OC(=O)c2ccccc2)cc1)c1cccc(O)c1 | 0 | -13 | 0 | -1 | 10.0* | 4 | 0
COc1ccccc1N1CCN(C2=Nc3cccc4cccc2c34)CC1 | -1 | -13 | -10 | 3 | 9.2* | 22* | 6.5*
NC(=O)c1ccsc1NC(=O)c1ccc([N+](=O)[O-])o1 | 1 | -2 | -13 | -3 | 8.3* | 18* | 5
Cc1ccc(C(=O)Nc2nc3ccc(S(C)(=O)=O)cc3s2)o1 | -1 | 9 | -13 | 0 | 1 | . | .
S=C1NCCOc2ccccc21 | . | . | . | . | -3 | . | .
COC(=O)[C@]12C[C@H](CC(=O)NCCC(C)C)C(=O)N(Cc3ccc(Cl)cc3Cl)C1=C[C@H](C1CCCC1)O[C@@H]2C | . | . | . | . | -3 | . | .
CCN(CC)CCCNC(=O)c1cc2cc(Cl)ccc2nc1N | . | . | . | . | 2 | . | .
CCOC(=O)CC[C@H]1CC[C@]2(CCCN(C(=O)c3ccc4ccccc4n3)C2)O1 | . | . | . | . | -4 | . | .
COc1ccc(COCC(O)CN2CCc3ccccc3C2)cc1OC (stereo unspecified) | 2 | 9 | -12 | -3 | 8.8* | -2 | 3
COC(=O)[C@]12C[C@H](CC(=O)N3CCN(C(=O)C4CC4)CC3)C(=O)N(CCc3ccc(OC)c(OC)c3)C1=C[C@H](C(C)(C)C)O[C@@H]2C | . | . | . | . | -3 | . | .
COc1ccc(N=Nc2ccc(N)nc2N)cc1 | 1 | -1 | -2 | -1 | 12* | 11* | 20*
COc1ccccc1C(=O)NCCC(=O)NC1CCC(C)CC1 (stereo unspecified) | -2 | 7 | 2 | -4 | 10* | 5 | 0
Cc1ccc(C(=O)Nc2cccnc2Cl)cc1Cl | 0 | 5 | -8 | -1 | 8.3* | 9.1* | 7.5*
Cn1ccc(C(=O)N/N=C/c2c[nH]c3ccccc23)n1 | 0 | -5 | -8 | 1 | 16* | 8.0* | 4
Cc1ccc(NC(=O)c2cnccn2)c(Br)c1 | -1 | -2 | 0 | 0 | 10* | 8 | 6.2*
CCOC(=O)CN1C(=O)[C@]2(OCCC=C[C@H]2C)c2ccccc21 | . | . | . | . | -3 | . | .
CCCCCOC(=O)Nc1nnc(CCC)s1 | 0 | -1 | -4 | 0 | -4 | . | .
Cc1cc(C(=O)NCCC2=CCCCC2)c(C)o1 | 18 | 7 | -8 | -1 | 11* | 20* | 12*
Cc1cc(CN2CCCC(C(=O)Nc3ccc(-c4nc5ccccc5[nH]4)cc3)C2)n[nH]1 (stereo unspecified) | 1 | 12 | -10 | 0 | 10.0* | 2 | 5.5*
COc1ccc(C(=O)CN2Cc3ccccc3C2=N)cc1 | 1 | -4 | 0 | -1 | 12* | 8.3* | 6.1*
O=C(Cc1c[nH]c2ccccc12)Nc1ccc(Nc2cccnc2)c(-c2ccc(OC(F)(F)F)cc2)c1 | . | . | . | . | -4 | . | .
COC(=O)C1CCN(C2CN(Cc3cn(Cc4ccc(C(F)(F)F)cc4)nn3)S(=O)(=O)C2)CC1 (stereo unspecified) | . | . | . | . | 1 | . | .
O=C(NCc1ccccc1Cl)C1CCCN(c2nc3ccccc3o2)C1 (stereo unspecified) | . | . | . | . | -6 | . | .
O=[N+]([O-])c1ccc(Sc2nc3ccccc3[nH]2)c(Cl)c1 | . | . | . | . | -1 | . | .

From PubChem
